ChEMBL document CHEMBL4765233, “From Lead to Drug Candidate: Optimization of 3-(Phenylethynyl)-1H-pyrazolo[3,4-d]pyrimidin-4-amine Derivatives as Agents for the Treatment of Triple Negative Breast Cancer” (J Med Chem, 2016)

Tests used:
MDA-MB-231 = experiment: Antiproliferative activity against human MDA-MB-231 cells assessed as reduction in cell viability incubated for 72 hrs by MTT assay; format: functional, cell-based; conditions: MDA-MB-231, 72 h
Procedure, shortened: (§1)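 MTT viability assay. ATCC cell lines were grown in designated medium with 10% FBS at 37 °C, 5% CO2. Cells seeded at 1500−30000 per well and incubated 24 h, then exposed to compound (0−10 μg/mL) for 72 h. MTT added for 2−4 h. Formazan dissolved in DMSO (adherent) or acidified SDS overnight (suspension), absorbance read at 570 nm. Triplicates; IC50 calculated.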

MDA-MB-435 = experiment: Antiproliferative activity against human MDA-MB-435 cells assessed as reduction in cell viability incubated for 72 hrs by MTT assay; format: functional, cell-based; conditions: MDA-MB-435, 72 h; procedure, shortened: as §1
HepG2 = experiment: Antiproliferative activity against human HepG2 cells assessed as reduction in cell viability incubated for 72 hrs by MTT assay; format: ADME, cell-based; conditions: HepG2, 72 h

Row | Structure (SMILES) | IC50 (MDA-MB-231) [nM] | IC50 (MDA-MB-435) [nM] | IC50 (HepG2) [nM]
1 | Cc1ccc(C(=O)Nc2cccc(C(F)(F)F)c2)cc1C#Cc1nn(CC2CCN(C)CC2)c2ncnc(N)c12 | 70 | 55 | 3100
2 | Cc1ccc(NC(=O)c2cc(C(F)(F)F)cc(Cl)c2F)cc1C#Cc1nn(C2CCN(C)CC2)c2ncnc(N)c12 | 1880 | 3380 | > 10000
3 | Cc1ccc(NC(=O)c2cccc(C(C)(C)C)c2)cc1C#Cc1nn(C2CCN(C)CC2)c2ncnc(N)c12 | 59 | 20 | > 10000
4 | Cc1ccc(NC(=O)c2cccc(C(C)(C)C)c2)cc1C#Cc1nn([C@H]2CC[C@H](O)CC2)c2ncnc(N)c12 | 30 | 12 | 4400
5 | Cc1ccc(NC(=O)c2cc(C(C)(C)C)nn2C)cc1C#Cc1nn(C2CCN(C)CC2)c2ncnc(N)c12 | 324 | 80 | > 10000
6 | Cc1ccc(NC(=O)c2ccc(C)c(C(F)(F)F)c2)cc1C#Cc1nn(C[C@@H](C)CO)c2ncnc(N)c12 | 48 | 123 | 8300
7 | Cc1ccc(NC(=O)c2cccc(Cl)c2)cc1C#Cc1nn(C2CCN(C)CC2)c2ncnc(N)c12 | 60 | 733 | 9200
8 | Cc1ccc(NC(=O)c2cccc(OC(F)(F)F)c2)cc1C#Cc1nn(C2CCN(C)CC2)c2ncnc(N)c12 | 75 | 93 | > 10000
9 | Cc1ccc(NC(=O)c2cc(Cl)cc(C(F)(F)F)c2)cc1C#Cc1nn(C2CCN(C)CC2)c2ncnc(N)c12 | 85 | 63 | 2600
10 | Cc1ccc(NC(=O)c2cccc(C(F)(F)F)c2)cc1C#Cc1nn(CC2CCN(C)CC2)c2ncnc(N)c12 | – | – | 3200
11 | Cc1ccc(NC(=O)c2cnc(C(C)(C)C)s2)cc1C#Cc1nn(C[C@@H](C)CO)c2ncnc(N)c12 | 34 | 73 | > 10000
12 | Cc1ccc(NC(=O)c2cncc(C(F)(F)F)c2)cc1C#Cc1nn(C2CCN(C)CC2)c2ncnc(N)c12 | 167 | 65 | > 10000
13 | Cc1ccc(NC(=O)c2ccc(F)c(C(F)(F)F)c2)cc1C#Cc1nn(C2CCN(C)CC2)c2ncnc(N)c12 | 523 | 621 | > 10000
14 | COc1cccc(C(=O)Nc2ccc(C)c(C#Cc3nn(C4CCN(C)CC4)c4ncnc(N)c34)c2)c1 | 101 | 285 | > 10000
15 | Cc1ccc(C(=O)Nc2cccc(C(F)(F)F)c2)cc1C#Cc1nn([C@@H]2CCN(C)C2)c2ncnc(N)c12 | 13 | 44 | 4600
16 | Cc1ccc(NC(=O)c2cc(C(C)(C)C)on2)cc1C#Cc1nn(C2CCN(C)CC2)c2ncnc(N)c12 | 188 | 82 | > 10000
17 | Cc1ccc(NC(=O)c2cccc(C(F)(F)F)c2F)cc1C#Cc1nn(C2CCN(C)CC2)c2ncnc(N)c12 | 296 | 273 | > 10000
18 | Cc1ccc(NC(=O)c2cc(C(F)(F)F)cc(C(F)(F)F)c2)cc1C#Cc1nn(C2CCN(C)CC2)c2ncnc(N)c12 | 51 | 94 | 7100
19 | Cc1ccc(NC(=O)c2cccc(F)c2)cc1C#Cc1nn(C2CCN(C)CC2)c2ncnc(N)c12 | 812 | 2070 | > 10000

Row | Structure (SMILES) | IC50 (MDA-MB-231) [nM] | IC50 (MDA-MB-435) [nM] | IC50 (HepG2) [nM]
20 | Cc1ccc(NC(=O)c2cccc(C(F)(F)F)c2)cc1C#Cc1nn(CC2CCN(C)C2)c2ncnc(N)c12 (stereo not drawn) | – | – | 4700
21 | Cc1ccc(NC(=O)c2cc(F)cc(C(F)(F)F)c2)cc1C#Cc1nn(C2CCN(C)CC2)c2ncnc(N)c12 | 671 | 1430 | > 10000
22 | CN1CCC(n2nc(C#Cc3cccc(C(=O)Nc4cccc(C(F)(F)F)c4)c3)c3c(N)ncnc32)CC1 | 1690 | 343 | > 10000
23 | Cc1ccc(NC(=O)c2cc(C(F)(F)F)ccc2F)cc1C#Cc1nn(C2CCN(C)CC2)c2ncnc(N)c12 | 201 | 117 | 2700
24 | Cc1ccc(NC(=O)Nc2cccc(C(F)(F)F)c2)cc1C#Cc1nn(C2CCN(C)CC2)c2ncnc(N)c12 | 515 | 90 | > 10000
25 | Cc1ccc(NC(=O)c2ccnc(C(F)(F)F)c2)cc1C#Cc1nn(C2CCN(C)CC2)c2ncnc(N)c12 | 284 | 183 | > 10000
26 | CCn1nc(C#Cc2cc(C(=O)Nc3cccc(C(F)(F)F)c3)ccc2C)c2c(N)ncnc21 | 360 | 238 | > 10000
27 | CN1CCC(n2nc(C#Cc3cc(NC(=O)Nc4cccc(C(F)(F)F)c4)ccc3Cl)c3c(N)ncnc32)CC1 | 947 | 334 | > 10000
28 | Cc1cccc(C(=O)Nc2ccc(C)c(C#Cc3nn(C4CCN(C)CC4)c4ncnc(N)c34)c2)c1 | 133 | 422 | > 10000
29 | COc1ccc(C(=O)Nc2ccc(C)c(C#Cc3nn(C4CCN(C)CC4)c4ncnc(N)c34)c2)cc1 | 1360 | 8900 | > 10000
30 | Cc1ccc(NC(=O)c2cccc(C(F)(F)F)c2)cc1C#Cc1nn([C@@H]2CCN(C)C2)c2ncnc(N)c12 | – | – | 6600
31 | CN1CCC(n2nc(C#Cc3cccc(NC(=O)Nc4cccc(C(F)(F)F)c4)c3)c3c(N)ncnc32)CC1 | 1350 | 557 | 6200
32 | CN1CCC(n2nc(C#Cc3cc(NC(=O)c4cccc(C(F)(F)F)c4)ccc3Cl)c3c(N)ncnc32)CC1 | 947 | 195 | > 10000
33 | Cc1ccc(NC(=O)c2ccc(C(F)(F)F)cc2)cc1C#Cc1nn(C2CCN(C)CC2)c2ncnc(N)c12 | 854 | 5140 | > 10000
34 | Cc1ccc(NC(=O)c2ccc(Cl)c(C(F)(F)F)c2)cc1C#Cc1nn(C[C@@H](C)CO)c2ncnc(N)c12 | 23 | 319 | > 10000
35 | Cc1ccc(NC(=O)c2cccc(C(F)(F)F)n2)cc1C#Cc1nn(C2CCN(C)CC2)c2ncnc(N)c12 | 509 | 2470 | > 10000
36 | CN1CCC(n2nc(C#Cc3cc(C(=O)Nc4cccc(C(F)(F)F)c4)ccc3Cl)c3c(N)ncnc32)CC1 | 749 | 135 | > 10000
37 | Cc1ccc(C(=O)Nc2cccc(C(F)(F)F)c2)cc1C#Cc1nn(CC2CCN(C)C2)c2ncnc(N)c12 (stereo not drawn) | 41 | 115 | 3500
38 | CN1CCC(n2nc(C#Cc3cccc(NC(=O)c4cccc(C(F)(F)F)c4)c3)c3c(N)ncnc32)CC1 | 597 | 140 | 6000
